Positions count from the first letter of the chain named. Values belong to the compound of their own block, whether it stands above or below them.
Columns and labels:
SIRT1 [1] = target: T1, SIRT1 (Homo sapiens, UniProt Q96EB6); assay: HPLC-MS/MS SIRT1 deacetylation assay with acetylated peptide substrates; assay type: biochemical; conditions: for activation of SIRT1 towards mutant p53 peptide (p53-W): 250 nM 18:1, 10 μM resveratrol, 1 μM SRT1720; for allosteric activation of SIRT1 towards wild-type p53 peptide: p53 peptide lacking hydrophobic residue at +1 or +6
T1 sequence (Q96EB6 1-747): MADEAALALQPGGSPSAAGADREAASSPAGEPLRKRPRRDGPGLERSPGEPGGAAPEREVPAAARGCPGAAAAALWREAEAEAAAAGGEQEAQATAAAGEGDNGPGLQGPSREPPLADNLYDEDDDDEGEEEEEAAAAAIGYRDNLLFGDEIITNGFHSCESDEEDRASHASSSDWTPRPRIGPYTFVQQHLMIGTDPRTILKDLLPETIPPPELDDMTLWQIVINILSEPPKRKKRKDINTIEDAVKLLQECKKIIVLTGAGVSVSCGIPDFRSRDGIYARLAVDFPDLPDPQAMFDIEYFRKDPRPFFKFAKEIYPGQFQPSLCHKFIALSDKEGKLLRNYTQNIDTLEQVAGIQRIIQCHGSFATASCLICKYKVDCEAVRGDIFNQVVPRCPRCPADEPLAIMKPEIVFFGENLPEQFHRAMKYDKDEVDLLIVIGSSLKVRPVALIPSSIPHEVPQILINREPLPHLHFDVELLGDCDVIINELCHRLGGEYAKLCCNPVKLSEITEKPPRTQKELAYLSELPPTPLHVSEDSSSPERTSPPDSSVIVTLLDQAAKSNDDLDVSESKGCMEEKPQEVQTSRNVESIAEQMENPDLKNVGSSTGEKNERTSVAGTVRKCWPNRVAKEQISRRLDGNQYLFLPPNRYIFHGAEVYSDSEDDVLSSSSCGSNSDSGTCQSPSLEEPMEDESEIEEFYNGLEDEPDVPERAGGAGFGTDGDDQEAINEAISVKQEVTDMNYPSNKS
Summary of the method: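 Recombinant SIRT1 (1 μM, E. coli-expressed) incubated with acetylated peptide (0–250 μM) plus fatty acid in 25 mM Tris, pH 8.0, 50 mM NaCl, 1 mM DTT, 1 mM NAD+ for 60 min at 37°C. Deacetylation quantified by HPLC-MS/MS with positive-mode electrospray. Km, Vmax and kcat obtained from Lineweaver-Burk plots.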

SIRT1 [2] = target: T1, SIRT1; assay: Intrinsic tryptophan fluorescence quenching binding assay, SIRT1; conditions: for Kd, SIRT1: tryptophan quenching
SIRT1 [3] = target: T1, SIRT1; assay: 1,8-ANS displacement assay, SIRT1; assay type: binding; conditions: for Ki, SIRT1: displacement of 1,8-ANS
SIRT1 [4] = target: T1, SIRT1; assay: Circular dichroic analysis of SIRT1 secondary structure with ligand; conditions: for shape of the CD spectrum of SIRT1: addition of ligand; for α-helical content of SIRT1: with ligand, 23% without ligand
[5] = target: T2, recombinant full-length murine PLIN5 (Mus musculus, UniProt Q8BVZ1); assay: Intrinsic tryptophan fluorescence quenching binding assay, PLIN5; conditions: for binding curve, PLIN5: tryptophan fluorescence
T2 sequence (Q8BVZ1 1-463): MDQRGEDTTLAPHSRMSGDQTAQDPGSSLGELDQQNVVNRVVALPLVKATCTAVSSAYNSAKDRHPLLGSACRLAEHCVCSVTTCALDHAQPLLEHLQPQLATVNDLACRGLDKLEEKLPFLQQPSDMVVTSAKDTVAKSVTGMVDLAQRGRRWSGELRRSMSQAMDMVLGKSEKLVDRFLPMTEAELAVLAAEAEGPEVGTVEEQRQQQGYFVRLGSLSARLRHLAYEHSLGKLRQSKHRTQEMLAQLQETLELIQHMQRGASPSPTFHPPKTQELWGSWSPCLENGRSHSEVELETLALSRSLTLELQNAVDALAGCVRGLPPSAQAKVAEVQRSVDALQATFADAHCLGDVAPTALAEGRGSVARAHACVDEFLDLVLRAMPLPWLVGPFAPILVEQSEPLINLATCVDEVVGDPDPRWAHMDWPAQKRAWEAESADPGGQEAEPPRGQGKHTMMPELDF
Summary of the method: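 Protein at 150 nM in 10 mM NaH2PO4, pH 7.5, titrated with ethanolic fatty acid. Excitation 295 nm, emission scanned 300–400 nm. Signal corrected for buffer-plus-ligand background. ΔF (F0−F) plotted against ligand to give a saturation curve. Kd taken from linear regression of the double-reciprocal transform. PLIN5: untagged full-length murine recombinant protein, n=4.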

PLIN5-pM (S155E) = target: T3, PLIN5-pM (S155E) (Mus musculus, UniProt Q8BVZ1, S155E); assay: Tryptophan fluorescence quenching binding assay, PLIN5-pM; parameters: species or system murine; conditions: for increase in binding affinity of PLIN5-pM: PLIN5-pM vs comparator
T3 sequence (Q8BVZ1 1-463 S155E): T2 sequence (Q8BVZ1 1-463) with S155E

PLIN5 = target: T4, PLIN5 (Mus musculus, UniProt Q8BVZ1); assay: 1,8-ANS displacement assay, PLIN5; assay type: binding, murine
T4 sequence (Q8BVZ1 1-463): T2 sequence (Q8BVZ1 1-463)
Summary of the method: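 Untagged recombinant PLIN5 (His-MBP tag removed by TEV protease) at 1 μM with 500 nM 1,8-ANS in 50 mM sodium phosphate, pH 7.5, 25°C. Competitor lipids added in increasing amounts, each mixed 60 s before reading fluorescence. I50 taken from the normalized displacement curve. Ki = I50/(1+[L]/KD), using the ANS KD from a Scatchard analysis of a protein titration.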

PGC-1α activity, MEFs = assay: PGC-1α luciferase reporter assay in MEFs; assay type: cell-based, mouse; conditions: for PGC-1α activity with cAMP, individual fatty acid loading: vs non-loaded or 18:0/16:0 loaded cells; for activation of PGC-1α in Sirt1 knockout cells rescued with GFP tagged human Sirt1: Sirt1 knockout MEFs + human Sirt1
PLIN5-pM = target: T5, PLIN5-pM (Mus musculus, UniProt Q8BVZ1, S155E); assay: Circular dichroic analysis of PLIN5-pM with ligand; parameters: species or system murine; conditions: addition of ligand
T5 sequence (Q8BVZ1 1-463 S155E): T2 sequence (Q8BVZ1 1-463) with S155E
Summary of the method: (§1)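 Far-UV CD spectra of the PLIN5 phospho-mutants in 10 mM NaH2PO4, pH 7.5, with 10 mM NaCl, with and without ligand. Run at 25°C in a 1 mm path cuvette. Ligand incubated 2–5 min before each scan. Each spectrum is the average of ten scans, repeated in triplicate.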

PLIN5-pD = target: T6, PLIN5-pD (Mus musculus, UniProt Q8BVZ1, S155A); assay: Circular dichroic analysis of PLIN5-pD with ligand; parameters: species or system murine; conditions: addition of ligand
T6 sequence (Q8BVZ1 1-463 S155A): T2 sequence (Q8BVZ1 1-463) with S155A
Summary of the method: as §1

[6] = test system: PGC-1α activity, primary hepatocytes; assay: PGC-1α luciferase reporter assay in primary hepatocytes; assay type: cell-based, mouse; conditions: hepatocytes preloaded with fatty acid
[7] = test system: PGC-1α activity, mouse L-cells; assay: PGC-1α luciferase reporter assay in L-cells; assay type: cell-based; conditions: Plin5 knockout L-cells
[8] = test system: cellular cAMP levels, MEF cells; assay: cAMP-Glo Assay in MEF cells; assay type: cell-based, mouse; conditions: 6 hrs 500 μM 18:1, no Iso/IBMX
Summary of the method: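 MEFs in DMEM/10% FBS given 2% fatty-acid-free BSA or 500 μM 18:1–BSA complex for 6 or 16 h. Then washed and switched to serum-free DMEM with DMSO or 20 μM isoproterenol/500 μM IBMX for 20 min. cAMP-Glo steps at room temperature: lysis 15 min, detection solution 20 min, Kinase-Glo 10 min. n=12–16.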

[9] = acetylated PGC-1α peptide substrate
[10] = acetylated FOXO3a peptide substrate
[11] = fixed amounts of PGC-1α, FOXO3a and H3 peptides, 150 or 600 nM 18:1

- stimulation of SIRT1 deacetylase activity (SIRT1 [1]; [9]): unable to stimulate
- Kd, SIRT1 (SIRT1 [2]): No fatty acid binding was observed
- Ki, SIRT1 (SIRT1 [3]): not observed
- shape of the CD spectrum of SIRT1 (SIRT1 [4]): did not alter
- binding curve, PLIN5 [5]: Saturable binding curves
Structure (SMILES): CCCCCCCCCCCCCCCC(=O)O [16:0, palmitic acid]

- Km of SIRT1 towards the PGC-1α peptide (SIRT1 [1]; [9]): lowering
- SIRT1 catalytic efficiency (Kcat/Km) towards the PGC-1α peptide (SIRT1 [1]; [9]): increase
- Kd (SIRT1 [2]): 0.1 ± 0.003 µM
- Ki (SIRT1 [3]): 12.5 ± 0.06 µM
- α-helical content of SIRT1 (SIRT1 [4]): 25.9%
- Kd [5]: 0.082 ± 0.012 µM
- binding curve, PLIN5 [5]: Saturable binding curves
- Kd (PLIN5-pM (S155E)): 0.023 ± 0.003 µM
- increase in binding affinity of PLIN5-pM (PLIN5-pM (S155E)): 3.4 fold
- Ki (PLIN5): 9.9 ± 0.07 µM
- PGC-1α activity with cAMP, individual fatty acid loading (PGC-1α activity, MEFs): synergized with cAMP
Structure (SMILES): CCCCCC/C=C\CCCCCCCC(=O)O [16:1, palmitoleic acid]

- stimulation of SIRT1 deacetylase activity (SIRT1 [1]; [9]): unable to stimulate
- Kd, SIRT1 (SIRT1 [2]): No fatty acid binding was observed
- Ki, SIRT1 (SIRT1 [3]): not observed
- shape of the CD spectrum of SIRT1 (SIRT1 [4]): did not alter
- binding curve, PLIN5 [5]: Saturable binding curves
- Ki (PLIN5): 17.7 ± 0.04 µM
Structure (SMILES): CCCCCCCCCCCCCCCCCC(=O)O [18:0, stearic acid]

Structure (SMILES): CCCCCCCC/C=C\CCCCCCCC(=O)O [18:1, oleic acid]
- effect on Km and catalytic efficiency on co-addition with resveratrol (SIRT1 [1]; PGC-1α peptide, co-addition of 18:1 and resveratrol vs single compound): not additive
- Km of SIRT1 towards the FOXO3a peptide (SIRT1 [1]; [10]): reduced
- SIRT1 catalytic efficiency towards the FOXO3a peptide (SIRT1 [1]; [10]): increased
- Km of SIRT1 towards the PGC-1α peptide (SIRT1 [1]; [9]): lowering
- SIRT1 catalytic efficiency (Kcat/Km) towards the PGC-1α peptide (SIRT1 [1]; [9]): increase
- enzyme velocity (SIRT1 [1]; [9]): without a significant change
- deacetylase activity towards FOXO3a and PGC-1α peptides, competition assay (SIRT1 [1]; [11]): increased
- deacetylase activity towards H3, competition assay (SIRT1 [1]; [11]): decreased
- activation of SIRT1 towards mutant p53 peptide (p53-W) (SIRT1 [1]): activated
- allosteric activation of SIRT1 towards wild-type p53 peptide (SIRT1 [1]): did not respond
- Kd (SIRT1 [2]): 0.081 ± 0.009 µM
- Ki (SIRT1 [3]): 5.6 ± 0.12 µM
- α-helical content of SIRT1 (SIRT1 [4]): 28.6%
- Kd [5]: 0.089 ± 0.002 µM
- binding curve, PLIN5 [5]: Saturable binding curves
- Kd (PLIN5-pM (S155E)): 0.036 ± 0.008 µM
- increase in binding affinity of PLIN5-pM (PLIN5-pM (S155E)): 2.4 fold
- Ki (PLIN5): 4 ± 0.13 µM
- shape of the CD spectrum of PLIN5-pM (PLIN5-pM): robustly altered
- CD spectrum changes of PLIN5-pD (PLIN5-pD): more subtle changes
- PGC-1α activity response to cAMP and protein overexpression [6]: further enhanced
- basal PGC-1α activity, acute exposure (PGC-1α activity, MEFs; 6 hrs, 500 μM 18:1): increased
- requirement of PKA-stimulated lipolysis for activation of PGC-1α (PGC-1α activity, MEFs; PKA or ATGL inhibitors): required
- regulation of PGC-1α activity in MEFs lacking Sirt1 (PGC-1α activity, MEFs; Sirt1 knockout MEFs): SIRT1 was required
- activation of PGC-1α in Sirt1 knockout cells rescued with GFP tagged human Sirt1 (PGC-1α activity, MEFs): restored
- PGC-1α activity upon stimulation of β-adrenergic signaling (PGC-1α activity, MEFs; acute and overnight loading vs non-loaded cells, isoproterenol/IBMX): enhanced
- PGC-1α activity with cAMP, individual fatty acid loading (PGC-1α activity, MEFs): synergized with cAMP
- regulation of PGC-1α activity in L-Cells lacking Plin5 [7]: PLIN5 was required
- cellular cAMP levels, acute exposure [8]: increased

- binding curve, PLIN5 [5]: Saturable binding curves
Structure (SMILES): CCCCC/C=C\C/C=C\C/C=C\C/C=C\CCCC(=O)O [20:4, arachidonic acid]

Structure (SMILES): CN(C)C(=O)Nc1cccc(-c2ccc(N(C)C)cc2)c1 [ATGLstatin, reference compound]
- effects of β-adrenergic stimulation on PGC-1α activity in 18:1 loaded cells (PGC-1α activity, MEFs; 30 μM ATGL inhibitor): blocked

- activation of SIRT1 towards mutant p53 peptide (p53-W) (SIRT1 [1]): activated
- allosteric activation of SIRT1 towards wild-type p53 peptide (SIRT1 [1]): did not respond
Structure (SMILES): O=C(Nc1ccccc1-c1cn2c(CN3CCNCC3)csc2n1)c1cnc2ccccc2n1 [SRT1720, reference compound]

- activation of SIRT1 towards mutant p53 peptide (p53-W) (SIRT1 [1]): activated
- allosteric activation of SIRT1 towards wild-type p53 peptide (SIRT1 [1]): did not respond
Structure (SMILES): Oc1ccc(/C=C/c2cc(O)cc(O)c2)cc1 [resveratrol, reference compound]
- activation of PGC-1α in Sirt1 knockout cells rescued with GFP tagged human Sirt1 (PGC-1α activity, MEFs): restored
- regulation of PGC-1α in Sirt1 knockout cells rescued with Sirt1-E230K mutant (PGC-1α activity, MEFs; Sirt1 knockout MEFs + human Sirt1 E230K): did not restore
